Test system: MS2 coat protein
Test: apparent Kd, MS2 coat protein; higher = weaker binding; RNA-MaP array; FMN 200 µM where present
Summary of the method: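 Designs were transcribed by stalled E. coli RNA polymerase on Illumina sequencing-chip clusters. They were titrated with SNAP-549-labelled MS2 coat protein from 0.7 or 1.5 nM, doubling to 3 µM, in 100 mM Tris-HCl pH 7.5, 80 mM KCl, 4 mM MgCl2, BSA, DTT, yeast tRNA and Tween-20, without and then with constant ligand. The apparent Kd is the median of filtered per-cluster fits after normalisation of green signal to red-channel RNA signal and control-cluster median Fmax.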

[1] = designed as: ON switch for flavin mononucleotide, no ligand
[2] = ligand present: flavin mononucleotide, designed as: ON switch for flavin mononucleotide
[3] = designed as: OFF switch for flavin mononucleotide, no ligand
[4] = ligand present: flavin mononucleotide, designed as: OFF switch for flavin mononucleotide

| Sequence | apparent Kd [1] [nM] | apparent Kd [2] [nM] | apparent Kd [3] [nM] | apparent Kd [4] [nM] |
| --- | --- | --- | --- | --- |
| AUAUUUGUGUAGAAGGUACGUGAUUAGUCAUAGUAAGGAUAUACUGACAUGAGGAUCACCCAUGUAUAAAUAGUUAAAUGUUCU | 14.4 | 8.52 | – | – |
| AUCAACCAGGCAGGAUAUCAAUGUGGCCUCAUCGUACACCCUCGCAACAUGAGGAUCACCCAUGUUGAGAAGGGCCAAUUGAGA | – | – | 8.52 | 8.99 |
| AUCACAGCCACAGGAUAUCCACAUGAGGAUCACCCAUGUUACCGAAGGGUAGGAGAAGGGUGGCGCUCGUUGCGGACGAUGAAU | 121 | 15.1 | – | – |
| AUCAGAUCGUCAGGAUAUACGUCACUGCGUCAGCAGUGUGGUAAGAUCACAUGAGGAUCACCCAUGUAGAAGGGACGAGCUGAU | – | – | 13.9 | 296 |
| AUCAGCACGUGAGGAUAUGCGUCACUGCGAAAGCAGUGCGGUAAGAUCACAUGAGGAUCACCCAUGUAGAAGGCACGAGCUGAU | – | – | 20.8 | 54 |
| AUCAGCUCCUCAGGAUAUACAUCACUGCUUCGGCAGUGUAUUAAGAUCACAUGAGGAUCACCCAUGUAGAAGGGAGGAGCUGAU | – | – | 29.5 | 336 |
| AUCAGCUCGUCAGGAUAUACAUCACUGCUUCGGCAGUGUAUCAUAACAACAUGAGGAUCACCCAUGUAGAAGGGACGAGCUGAU | – | – | 23.8 | 34.7 |
| AUCAGCUCGUCAGGAUAUACGUCACAGCGUCAGCAGUGUGGUAAGAUCACAUGAGGAUCACCCAUGUAGAAGGGACGAGCUGAU | – | – | 16.8 | 223 |
| AUCAGCUCGUCAGGAUAUACGUCACUGCGUCAGCAGUGAGGUAAGAUCACAUGAGGAUCACCCAUGUAGAAGGGACGAGCUGAU | – | – | 6.09 | 13.2 |
| AUCAGCUCGUCAGGAUAUACGUCACUGCGUCAGCAGUGUGAUAAGAUCACAUGAGGAUCACCCAUGUAGAAGGGACGAGCUGAU | – | – | 8.48 | 72.3 |
| AUCAGCUCGUCAGGAUAUACGUCACUGCGUCAGCAGUGUGCUAAGAUCACAUGAGGAUCACCCAUGUAGAAGGGACGAGCUGAU | – | – | 5.83 | 22.1 |
| AUCAGCUCGUCAGGAUAUACGUCACUGCGUCAGCAGUGUGGUAAGAUCACAUGAGGAUCACCCAUGUAGAAGGGACAAGCUGAU | – | – | 13.1 | 270 |
| AUCAGCUCGUCAGGAUAUACGUCACUGCGUCAGCAGUGUGGUAAGAUCACAUGAGGAUCACCCAUGUAGAAGGGACGAGCAGAU | – | – | 13.7 | 262 |
| AUCAGCUCGUCAGGAUAUACGUCACUGCGUCAGCAGUGUGGUAAGAUCACAUGAGGAUCACCCAUGUAGAAGGGUCGAGCUGAU | – | – | 17.7 | 349 |
| AUCAGCUCGUCAGGAUAUACGUCACUGCGUCAGGAGUGUGGUAAGAUCACAUGAGGAUCACCCAUGUAGAAGGGACGAGCUGAU | – | – | 16.6 | 298 |
| AUCAGCUCGUCAGGAUAUACGUCACUGCUUCGGCAGUGUGGUAAGAUAACAUGAGGAUCACCCAUGUAGAAGGGACGAGCUGAU | – | – | 6.3 | 12.1 |
| AUCAGCUCGUCAGGAUAUACGUCCUGGUAAGAUCACAUGAGGAUCACCCAUGUAGAAGGGACGAGCUGAUAAGCACGAAAGUGC | – | – | 18.6 | 81.6 |
| AUCAGCUCGUCAGGAUAUACUUCACUGCGUCAGCAGUGUGGUAAGAUCACAUGAGGAUCACCCAUGUAGAAGGGACGAGCUGAU | – | – | 6 | 8.71 |
| AUCAGCUCGUCAGGAUAUAUAUCACUGCUUCGGCAGUGUAUUAAGAUCACAUGAGGAUCACCCAUGUAGAAGGGACGAGCUGAU | – | – | 16.8 | 20.2 |
| AUCAGCUCGUCAGGAUAUAUGUCACUGCUUCGGCAGUGUGGUAAGAUCACAUGAGGAUCACCCAUGUAGAAGGGACGAGCUGAU | – | – | 29.7 | 78 |
| AUCAGCUCGUCAGGAUAUGCGUCACUGCUUCGGCAGUGUGGUAAGAUCACAUGAGGAUCACCCAUGUAGAAGGGACGAGCUGAU | – | – | 9.91 | 75.2 |
| AUCAGCUCGUGAGGAUAUGCGUCACUGCGUCAGCAGUGUGGUAAGAUCACAUGAGGAUCACCCAUGUAGAAGGCACGAGCUGAU | – | – | 34 | 455 |
